Laboratory results from ChEMBL document CHEMBL4392827, “Tryptamine derivatives disarm colistin resistance in polymyxin-resistant gram-negative bacteria” (Bioorg Med Chem, 2019).
Calls of active or inactive are those of the source. No cut-off for these calls is given here.

system: Acinetobacter baumannii; assay: Potentiation of colistin-induced antimicrobial activity against colistin-resistant Acinetobacter baumannii ATCC 17978 expressing mcr1 gene assessed as fold reduction in colistin MIC at 60 uM after 18 hrs by broth microdilution assay; assay type: functional; conditions: not given
Summary of the method: (§1)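 Checkerboard-style resensitization following adapted CLSI broth microdilution. Bacteria were grown 4–6 h in CAMHB and subcultured to 5×10^5 CFU/mL. Adjuvant was added from DMSO stock and held constant while colistin was serially diluted in the dosed subculture. Plates were incubated stationary at 37°C for 18 h, then MICs were read. Fold reduction was taken relative to the colistin MIC without adjuvant.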

SMILES | fold change (FC)
O=C(NCCCc1c[nH]c2ccccc12)c1cc(Br)c(Br)[nH]1 | 32
O=C(NCc1cc2ccccc2[nH]1)c1cc(Br)c(Br)[nH]1 | 32
CCCCn1cc(CCNC(=O)c2cc(Br)c(Br)[nH]2)c2ccccc21 | 0

system: Klebsiella pneumoniae; assay: Potentiation of colistin-induced antimicrobial activity against colistin-resistant Klebsiella pneumoniae isolate A5 assessed as fold reduction in colistin MIC at 60 uM after 18 hrs by broth microdilution assay; assay type: functional; conditions: not given; summary of the method: as §1

SMILES | fold change (FC)
O=C(NCCCc1c[nH]c2ccccc12)c1cc(Br)c(Br)[nH]1 | 256
O=C(NCc1cc2ccccc2[nH]1)c1cc(Br)c(Br)[nH]1 | 512

system: Acinetobacter baumannii; assay: Toxicity in Acinetobacter baumannii ATCC 17978 expressing mcr1 gene after 18 hrs by broth microdilution assay; assay type: organism-based; conditions: not given
Summary of the method: (§2)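 Single-agent MIC per CLSI broth microdilution. Cells from a 4–6 h culture in cation-adjusted Mueller-Hinton broth adjusted to 5 ×10^5 CFU/mL. Compound (DMSO stock) added to 200 μM top concentration and twofold serially diluted six times, with an untreated control row. Plates sealed and incubated stationary at 37°C for 18 h before MIC read.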

SMILES | MIC [µM]
O=C(NCCCc1c[nH]c2ccccc12)c1cc(Br)c(Br)[nH]1 | > 200
O=C(NCc1cc2ccccc2[nH]1)c1cc(Br)c(Br)[nH]1 | > 200
CCCCn1cc(CCNC(=O)c2cc(Br)c(Br)[nH]2)c2ccccc21 | > 200

system: Klebsiella pneumoniae; assay: Induction of membrane permeabilization in colistin-resistant Klebsiella pneumoniae isolate C3 at 60 uM measured after 1 hr by SYTO-9/propidium iodide staining based fluorescence assay relative to control; assay type: functional; conditions: not given
Summary of the method: (§3)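 Cells were grown overnight in CAMHB at 37°C, diluted 1:10 and grown 4 h more to an OD600 of ~0.3. They were pelleted, washed with sterile water and resuspended at 1/10 volume in water containing compound. After 1 h at 37°C with shaking, cells were washed and stained with SYTO-9/propidium iodide (1:1, 3 μL/mL) for 15 min at RT. Emission was read at 530 and 645 nm (excitation 485 nm), and the green/red ratio was expressed as % of the untreated control.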

SMILES | Activity
CCCCn1cc(CCNC(=O)c2cc(Br)c(Br)[nH]2)c2ccccc21 | inactive

system: Klebsiella pneumoniae; assay: Potentiation of colistin-induced antimicrobial activity against colistin-resistant Klebsiella pneumoniae B9 assessed as fold reduction in colistin MIC at 60 uM after 18 hrs by broth microdilution assay; assay type: functional; conditions: not given; summary of the method: as §1

SMILES | fold change (FC)
O=C(NCCCc1c[nH]c2ccccc12)c1cc(Br)c(Br)[nH]1 | 4096
O=C(NCc1cc2ccccc2[nH]1)c1cc(Br)c(Br)[nH]1 | 4096
CCCCn1cc(CCNC(=O)c2cc(Br)c(Br)[nH]2)c2ccccc21 | 0

system: Acinetobacter baumannii; assay: Potentiation of colistin-induced antimicrobial activity against colistin-sensitive Acinetobacter baumannii 5075 assessed as fold reduction in colistin MIC at 60 uM after 18 hrs by broth microdilution assay; assay type: functional; conditions: not given
Summary of the method: (§4)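 Bacteria grown 4–6 h in cation-adjusted Mueller-Hinton broth and diluted to 5 ×10^5 CFU/mL. Adjuvant from DMSO stock held at fixed 60 μM while colistin is twofold serially diluted in the same adjuvant-dosed broth. Plates sealed and kept stationary at 37°C for 18 h. Colistin MIC read and fold reduction taken relative to colistin alone.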

SMILES | fold change (FC)
O=C(NCCCc1c[nH]c2ccccc12)c1cc(Br)c(Br)[nH]1 | 4
O=C(NCc1cc2ccccc2[nH]1)c1cc(Br)c(Br)[nH]1 | 2

system: Klebsiella pneumoniae; assay: Toxicity in Klebsiella pneumoniae B9 after 18 hrs by broth microdilution assay; assay type: organism-based; conditions: not given; summary of the method: as §2

SMILES | MIC [µM]
O=C(NCCCc1c[nH]c2ccccc12)c1cc(Br)c(Br)[nH]1 | > 200
O=C(NCc1cc2ccccc2[nH]1)c1cc(Br)c(Br)[nH]1 | > 200
CCCCn1cc(CCNC(=O)c2cc(Br)c(Br)[nH]2)c2ccccc21 | > 200

system: Acinetobacter baumannii; assay: Potentiation of colistin-induced antimicrobial activity against colistin-resistant Acinetobacter baumannii isolate 3942 assessed as fold reduction in colistin MIC at 60 uM after 18 hrs by broth microdilution assay; assay type: functional; conditions: not given; summary of the method: as §1

SMILES | fold change (FC)
O=C(NCCCc1c[nH]c2ccccc12)c1cc(Br)c(Br)[nH]1 | 256
O=C(NCc1cc2ccccc2[nH]1)c1cc(Br)c(Br)[nH]1 | 256

system: Acinetobacter baumannii; assay: Potentiation of colistin-induced antimicrobial activity against Acinetobacter baumannii ATCC 17978 assessed as fold reduction in colistin MIC at 60 uM after 18 hrs by broth microdilution assay; assay type: functional; conditions: not given; summary of the method: as §4

SMILES | fold change (FC)
O=C(NCCCc1c[nH]c2ccccc12)c1cc(Br)c(Br)[nH]1 | 4
O=C(NCc1cc2ccccc2[nH]1)c1cc(Br)c(Br)[nH]1 | 2

system: Escherichia coli; assay: Potentiation of colistin-induced antimicrobial activity against Escherichia coli ATCC 25922 assessed as fold reduction in colistin MIC at 60 uM after 18 hrs by broth microdilution assay; assay type: functional; conditions: not given; summary of the method: as §4

SMILES | fold change (FC)
O=C(NCCCc1c[nH]c2ccccc12)c1cc(Br)c(Br)[nH]1 | 2
O=C(NCc1cc2ccccc2[nH]1)c1cc(Br)c(Br)[nH]1 | 2

system: Escherichia coli; assay: Toxicity in Escherichia coli ATCC 25922 after 18 hrs by broth microdilution assay; assay type: organism-based; conditions: in vitro; summary of the method: as §2

SMILES | MIC [µM]
O=C(NCCCc1c[nH]c2ccccc12)c1cc(Br)c(Br)[nH]1 | > 200
O=C(NCc1cc2ccccc2[nH]1)c1cc(Br)c(Br)[nH]1 | > 200
CCCCn1cc(CCNC(=O)c2cc(Br)c(Br)[nH]2)c2ccccc21 | > 200

system: not listed separately; assay: Hemolytic activity in sheep erythrocytes assessed as hemolysis at 100 uM incubated for 1 hr under shaking condition by UV-spectrophotometry; assay type: ADME, cell-based, Ovis aries, Erythrocyte; conditions: read-out: Activity
Summary of the method: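 Washed sheep erythrocytes (defibrinated blood spun, resuspended in PBS three times) diluted 10-fold in PBS containing compound from DMSO stock. DMSO negative control (0% lysis), 1% Triton X100 positive control (100% lysis). 1 h at 37°C with shaking, then spun 10 min at 10,000 rpm and supernatant diluted 1:40 in distilled water.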

SMILES | hemolysis at 1 h, 100 µM [%]
CCCCn1cc(CCNC(=O)c2cc(Br)c(Br)[nH]2)c2ccccc21 | < 1

system: Acinetobacter baumannii; assay: Toxicity in Acinetobacter baumannii 4106 after 18 hrs by broth microdilution assay; assay type: organism-based; conditions: in vitro; summary of the method: as §2

SMILES | MIC [µM]
O=C(NCCCc1c[nH]c2ccccc12)c1cc(Br)c(Br)[nH]1 | > 200
O=C(NCc1cc2ccccc2[nH]1)c1cc(Br)c(Br)[nH]1 | > 200
CCCCn1cc(CCNC(=O)c2cc(Br)c(Br)[nH]2)c2ccccc21 | > 200

system: Escherichia coli; assay: Potentiation of colistin-induced antimicrobial activity against colistin-resistant Escherichia coli ATCC 25922 expressing mcr1 gene assessed as fold reduction in colistin MIC at 60 uM after 18 hrs by broth microdilution assay; assay type: functional; conditions: not given; summary of the method: as §1

SMILES | fold change (FC)
O=C(NCCCc1c[nH]c2ccccc12)c1cc(Br)c(Br)[nH]1 | 16
O=C(NCc1cc2ccccc2[nH]1)c1cc(Br)c(Br)[nH]1 | 16
CCCCn1cc(CCNC(=O)c2cc(Br)c(Br)[nH]2)c2ccccc21 | 0

system: Acinetobacter baumannii; assay: Potentiation of colistin-induced antimicrobial activity against colistin-resistant Acinetobacter baumannii isolate 3941 assessed as fold reduction in colistin MIC at 60 uM after 18 hrs by broth microdilution assay; assay type: functional; conditions: not given; summary of the method: as §1

SMILES | fold change (FC)
O=C(NCCCc1c[nH]c2ccccc12)c1cc(Br)c(Br)[nH]1 | 256
O=C(NCc1cc2ccccc2[nH]1)c1cc(Br)c(Br)[nH]1 | 256

system: Acinetobacter baumannii; assay: Induction of membrane permeabilization in colistin-resistant Acinetobacter baumannii isolate 3942 at 60 uM measured after 1 hr by SYTO-9/propidium iodide staining based fluorescence assay relative to control; assay type: functional; conditions: not given; summary of the method: as §3

SMILES | Activity
CCCCn1cc(CCNC(=O)c2cc(Br)c(Br)[nH]2)c2ccccc21 | inactive

system: Acinetobacter baumannii; assay: Potentiation of colistin-induced antimicrobial activity against colistin-resistant Acinetobacter baumannii 4106 assessed as fold reduction in colistin MIC at 60 uM after 18 hrs by broth microdilution assay; assay type: functional; conditions: not given; summary of the method: as §1

SMILES | fold change (FC)
O=C(NCCCc1c[nH]c2ccccc12)c1cc(Br)c(Br)[nH]1 | 512
O=C(NCc1cc2ccccc2[nH]1)c1cc(Br)c(Br)[nH]1 | 2048
CCCCn1cc(CCNC(=O)c2cc(Br)c(Br)[nH]2)c2ccccc21 | 0

system: Klebsiella pneumoniae; assay: Potentiation of colistin-induced antimicrobial activity against colistin-resistant Klebsiella pneumoniae isolate C3 assessed as fold reduction in colistin MIC at 60 uM after 18 hrs by broth microdilution assay; assay type: functional; conditions: not given; summary of the method: as §1

SMILES | fold change (FC)
O=C(NCCCc1c[nH]c2ccccc12)c1cc(Br)c(Br)[nH]1 | 1024
O=C(NCc1cc2ccccc2[nH]1)c1cc(Br)c(Br)[nH]1 | 2048

system: Acinetobacter baumannii; assay: Potentiation of colistin-induced antimicrobial activity against colistin-resistant Acinetobacter baumannii isolate 4112 assessed as fold reduction in colistin MIC at 60 uM after 18 hrs by broth microdilution assay; assay type: functional; conditions: not given; summary of the method: as §1

SMILES | fold change (FC)
O=C(NCCCc1c[nH]c2ccccc12)c1cc(Br)c(Br)[nH]1 | 256
O=C(NCc1cc2ccccc2[nH]1)c1cc(Br)c(Br)[nH]1 | 512

system: Klebsiella pneumoniae; assay: Potentiation of colistin-induced antimicrobial activity against Klebsiella pneumoniae ATCC BAA-2146 expressing NDM1 gene assessed as fold reduction in colistin MIC at 60 uM after 18 hrs by broth microdilution assay; assay type: functional; conditions: not given; summary of the method: as §4

SMILES | fold change (FC)
O=C(NCCCc1c[nH]c2ccccc12)c1cc(Br)c(Br)[nH]1 | 2
O=C(NCc1cc2ccccc2[nH]1)c1cc(Br)c(Br)[nH]1 | 0
